Data as given in ChEMBL document CHEMBL2440016, “Targeting the human parasite Leishmania donovani: discovery of a new promising anti-infectious pharmacophore in 3-nitroimidazo[1,2-a]pyridine series” (Bioorg Med Chem, 2013).

system: not listed separately; assay: Selectivity index, ratio of CC50 for human HepG2 cells to IC50 for Leishmania donovani MHOM/IN/00/DEVI; type: functional; settings: not given
How it was run: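 SI = HepG2 CC50 / L. donovani IC50.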

Question: For `O=[N+]([O-])c1c(CCl)nc2ccccn12`, which “Ratio CC50/IC50” value is on record?
Answer: 0.6

Question: With `O=S(=O)(Cc1cn2cc(I)ccc2n1)c1ccc(Cl)cc1` as the molecule, how does the “Ratio CC50/IC50” value read?
Answer: <0.8

Question: Which “Ratio CC50/IC50” value does the source give for `O=[N+]([O-])c1c(CS(=O)(=O)c2ccccc2)nc2ccc(Cl)cn12` here?
Answer: >5.5

Question: For `O=[N+]([O-])c1c(CS(=O)(=O)c2ccc(Cl)cc2)nc2ccc(Br)cn12`, which “Ratio CC50/IC50” value is on record?
Answer: 0.12

system: not listed separately; assay: Cytotoxicity against human HepG2 cells after 72 hrs by MTT assay; type: cell-based; settings: HepG2 cells
How it was run: (§1)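 Cells plated in RPMI with 10% FCS, L-glutamine and penicillin/streptomycin, 24 h at 37 °C, 6% CO2. Compound dilutions then added for 72 h. MTT 0.5 mg/mL in PBS for 2 h, formazan dissolved in DMSO, A570 with 630 nm reference. Viability taken as % of untreated control. Doxorubicin served as positive control. CC50 from the dose-response curve.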

Question: Which CC50 at 72 h does the source give for `O=[N+]([O-])c1c(CS(=O)(=O)c2ccc(-c3ccccc3)cc2)nc2ccc(Br)cn12` here?
Answer: > 100 µM

Question: With `O=S(=O)(Cc1cn2ccccc2n1)c1ccccc1` as the molecule, how does the CC50 at 72 h read?
Answer: > 100 µM

Question: For `COc1ccc(S(=O)(=O)Cc2nc3ccc(Br)cn3c2[N+](=O)[O-])cc1`, which CC50 at 72 h is on record?
Answer: > 100 µM

Question: With `Cc1nc2ccccn2c1[N+](=O)[O-]` as the molecule, how does the CC50 at 72 h read?
Answer: > 100 µM

Question: For `O=[N+]([O-])c1cnc2ccccn12`, which CC50 at 72 h is on record?
Answer: > 100 µM

Question: For `ClCc1cn2ccccc2n1`, which CC50 at 72 h is on record?
Answer: > 100 µM

Question: Which CC50 at 72 h does the source give for `Cc1ccc(S(=O)(=O)Cc2nc3ccc(Cl)cn3c2[N+](=O)[O-])cc1` here?
Answer: > 100 µM

Question: For `Cc1ccccc1-c1ccc2nc(CS(=O)(=O)c3ccccc3)c([N+](=O)[O-])n2c1`, which CC50 at 72 h is on record?
Answer: > 9.4 µM

Question: For `ClCc1cn2cc(Br)ccc2n1`, which CC50 at 72 h is on record?
Answer: > 100 µM

Question: With `CS(=O)(=O)Cc1nc2ccc(Br)cn2c1[N+](=O)[O-]` as the molecule, how does the CC50 at 72 h read?
Answer: > 100 µM

Question: With `Cc1ccc(S(=O)(=O)Cc2cn3cc(I)ccc3n2)cc1` as the molecule, how does the CC50 at 72 h read?
Answer: > 12.5 µM

Question: For `O=[N+]([O-])c1c(CS(=O)(=O)c2ccc(F)cc2)nc2ccc(Br)cn12`, which CC50 at 72 h is on record?
Answer: > 100 µM

Question: For `c1ccn2ccnc2c1`, which CC50 at 72 h is on record?
Answer: > 100 µM

Question: Which CC50 at 72 h does the source give for `O=[N+]([O-])c1c(CCl)nc2ccccn12` here?
Answer: 8.7 µM

Question: With `O=[N+]([O-])c1c(CS(=O)(=O)c2ccccc2)nc2ccccn12` as the molecule, how does the CC50 at 72 h read?
Answer: > 62.5 µM

Question: For `O=S(=O)(Cc1cn2cc(I)ccc2n1)c1ccc(Cl)cc1`, which CC50 at 72 h is on record?
Answer: 39.1 µM

Question: With `O=[N+]([O-])c1c(CS(=O)(=O)c2ccccc2)nc2ccc(Cl)cn12` as the molecule, how does the CC50 at 72 h read?
Answer: > 100 µM

Question: With `O=[N+]([O-])c1c(CS(=O)(=O)c2ccc(Cl)cc2)nc2ccc(Br)cn12` as the molecule, how does the CC50 at 72 h read?
Answer: 5.5 µM

system: not listed separately; assay: Selectivity index, ratio of CC50 for mouse J774.1 cells to IC50 for Leishmania donovani MHOM/IN/00/DEVI; type: functional; settings: not given

Question: For `O=[N+]([O-])c1c(CS(=O)(=O)c2ccc(-c3ccccc3)cc2)nc2ccc(Br)cn12`, which “Ratio CC50/IC50” value is on record?
Answer: <1.1

Question: For `Cc1ccccc1-c1ccc2nc(CS(=O)(=O)c3ccccc3)c([N+](=O)[O-])n2c1`, which “Ratio CC50/IC50” value is on record?
Answer: <0.5

Question: With `ClCc1cn2cc(Br)ccc2n1` as the molecule, how does the “Ratio CC50/IC50” value read?
Answer: <1.4

Question: With `Cc1ccc(S(=O)(=O)Cc2cn3cc(I)ccc3n2)cc1` as the molecule, how does the “Ratio CC50/IC50” value read?
Answer: <0.5

Question: For `O=[N+]([O-])c1c(CCl)nc2ccccn12`, which “Ratio CC50/IC50” value is on record?
Answer: 0.3

Question: Which “Ratio CC50/IC50” value does the source give for `O=S(=O)(Cc1cn2cc(I)ccc2n1)c1ccc(Cl)cc1` here?
Answer: <0.8

Question: With `O=[N+]([O-])c1c(CS(=O)(=O)c2ccccc2)nc2ccc(Cl)cn12` as the molecule, how does the “Ratio CC50/IC50” value read?
Answer: >5.5

Question: With `O=[N+]([O-])c1c(CS(=O)(=O)c2ccc(Cl)cc2)nc2ccc(Br)cn12` as the molecule, how does the “Ratio CC50/IC50” value read?
Answer: 1.1

system: not listed separately; assay: Cytotoxicity against mouse J774.1 cells after 72 hrs by MTT assay; type: cell-based; settings: J774.1 cells; how it was run: as §1

Question: With `O=[N+]([O-])c1c(CS(=O)(=O)c2ccc(-c3ccccc3)cc2)nc2ccc(Br)cn12` as the molecule, how does the CC50 at 72 h read?
Answer: 54.4 µM

Question: Which CC50 at 72 h does the source give for `O=S(=O)(Cc1cn2ccccc2n1)c1ccccc1` here?
Answer: > 100 µM

Question: Which CC50 at 72 h does the source give for `COc1ccc(S(=O)(=O)Cc2nc3ccc(Br)cn3c2[N+](=O)[O-])cc1` here?
Answer: > 92.5 µM

Question: With `Cc1nc2ccccn2c1[N+](=O)[O-]` as the molecule, how does the CC50 at 72 h read?
Answer: > 100 µM

Question: With `O=[N+]([O-])c1cnc2ccccn12` as the molecule, how does the CC50 at 72 h read?
Answer: > 100 µM

Question: With `COc1cccc2c1C(=O)c1c(O)c3c(c(O)c1C2=O)C[C@@](O)(C(=O)CO)C[C@@H]3O[C@H]1C[C@H](N)[C@H](O)[C@H](C)O1` [DOXORUBICIN] as the molecule, how does the CC50 at 72 h read?
Answer: 0.02 µM

Question: For `ClCc1cn2ccccc2n1`, which CC50 at 72 h is on record?
Answer: > 100 µM

Question: Which CC50 at 72 h does the source give for `Cc1ccc(S(=O)(=O)Cc2nc3ccc(Cl)cn3c2[N+](=O)[O-])cc1` here?
Answer: > 94 µM

Question: Which CC50 at 72 h does the source give for `Cc1ccccc1-c1ccc2nc(CS(=O)(=O)c3ccccc3)c([N+](=O)[O-])n2c1` here?
Answer: 5 µM

Question: For `ClCc1cn2cc(Br)ccc2n1`, which CC50 at 72 h is on record?
Answer: 68.4 µM

Question: Which CC50 at 72 h does the source give for `CS(=O)(=O)Cc1nc2ccc(Br)cn2c1[N+](=O)[O-]` here?
Answer: > 100 µM

Question: With `Cc1ccc(S(=O)(=O)Cc2cn3cc(I)ccc3n2)cc1` as the molecule, how does the CC50 at 72 h read?
Answer: 25 µM

Question: Which CC50 at 72 h does the source give for `O=[N+]([O-])c1c(CS(=O)(=O)c2ccc(F)cc2)nc2ccc(Br)cn12` here?
Answer: > 92.8 µM

Question: With `c1ccn2ccnc2c1` as the molecule, how does the CC50 at 72 h read?
Answer: > 100 µM

Question: For `O=[N+]([O-])c1c(CCl)nc2ccccn12`, which CC50 at 72 h is on record?
Answer: 4.8 µM

Question: For `O=[N+]([O-])c1c(CS(=O)(=O)c2ccccc2)nc2ccccn12`, which CC50 at 72 h is on record?
Answer: > 100 µM

Question: Which CC50 at 72 h does the source give for `O=S(=O)(Cc1cn2cc(I)ccc2n1)c1ccc(Cl)cc1` here?
Answer: 44.2 µM

Question: Which CC50 at 72 h does the source give for `O=[N+]([O-])c1c(CS(=O)(=O)c2ccccc2)nc2ccc(Cl)cn12` here?
Answer: > 100 µM

Question: Which CC50 at 72 h does the source give for `O=[N+]([O-])c1c(CS(=O)(=O)c2ccc(Cl)cc2)nc2ccc(Br)cn12` here?
Answer: 51.1 µM

system: Leishmania donovani; assay: Antimicrobial activity against Leishmania donovani MHOM/IN/00/DEVI promastigotes after 72 hrs by MTT assay; type: functional, organism-based; settings: Leishmania donovani, MHOM/IN/00/DEVI, 72 h; read-out: IC50
How it was run: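 Log-phase promastigotes in Schneider's medium with 20% FCS, 2 mM L-glutamine and penicillin/streptomycin, at 10⁶ parasites/mL. Compound dilutions run in duplicate, final DMSO <0.5%, 72 h at 27 °C. MTT 0.5 mg/mL for 6 h at 27 °C, formazan dissolved in DMSO, A570.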

Question: With `O=[N+]([O-])c1c(CS(=O)(=O)c2ccc(-c3ccccc3)cc2)nc2ccc(Br)cn12` as the molecule, how does the IC50 read?
Answer: > 50 µM

Question: For `O=S(=O)(Cc1cn2ccccc2n1)c1ccccc1`, which IC50 is on record?
Answer: > 50 µM

Question: Which IC50 does the source give for `COc1ccc(S(=O)(=O)Cc2nc3ccc(Br)cn3c2[N+](=O)[O-])cc1` here?
Answer: > 50 µM

Question: With `Cc1nc2ccccn2c1[N+](=O)[O-]` as the molecule, how does the IC50 read?
Answer: > 50 µM

Question: Which IC50 does the source give for `O=[N+]([O-])c1cnc2ccccn12` here?
Answer: > 50 µM

Question: With `ClCc1cn2ccccc2n1` as the molecule, how does the IC50 read?
Answer: > 50 µM

Question: For `Cc1ccc(S(=O)(=O)Cc2nc3ccc(Cl)cn3c2[N+](=O)[O-])cc1`, which IC50 is on record?
Answer: > 50 µM

Question: Which IC50 does the source give for `Cc1ccccc1-c1ccc2nc(CS(=O)(=O)c3ccccc3)c([N+](=O)[O-])n2c1` here?
Answer: > 10 µM

Question: For `ClCc1cn2cc(Br)ccc2n1`, which IC50 is on record?
Answer: > 50 µM

Question: For `CS(=O)(=O)Cc1nc2ccc(Br)cn2c1[N+](=O)[O-]`, which IC50 is on record?
Answer: > 50 µM

Question: For `Cc1ccc(S(=O)(=O)Cc2cn3cc(I)ccc3n2)cc1`, which IC50 is on record?
Answer: > 50 µM

Question: For `O=[N+]([O-])c1c(CS(=O)(=O)c2ccc(F)cc2)nc2ccc(Br)cn12`, which IC50 is on record?
Answer: > 50 µM

Question: For `c1ccn2ccnc2c1`, which IC50 is on record?
Answer: > 50 µM

Question: For `O=[N+]([O-])c1c(CCl)nc2ccccn12`, which IC50 is on record?
Answer: 15.1 µM

Question: With `O=[N+]([O-])c1c(CS(=O)(=O)c2ccccc2)nc2ccccn12` as the molecule, how does the IC50 read?
Answer: > 50 µM

Question: Which IC50 does the source give for `O=S(=O)(Cc1cn2cc(I)ccc2n1)c1ccc(Cl)cc1` here?
Answer: > 50 µM

Question: Which IC50 does the source give for `O=[N+]([O-])c1c(CS(=O)(=O)c2ccccc2)nc2ccc(Cl)cn12` here?
Answer: 18.2 µM

Question: Which IC50 does the source give for `O=[N+]([O-])c1c(CS(=O)(=O)c2ccc(Cl)cc2)nc2ccc(Br)cn12` here?
Answer: 45.4 µM
